An excerpt weighted towards active compounds, which were near 0.73% of everything screened.
TNAP inh noacc = human TNAP enzyme inhibitors, primary screen, biochemical, luminescent, no phosphate acceptor, uHTS; Alkaline phosphatase, tissue-nonspecific isozyme (Homo sapiens), P05186; purified TNAP, CDP-star luminescence, 30 min; inhibition, % at 20 µM; 200,000 tested, 0.26% active; AID 1012, 2008;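 active = tissue-nonspecific alkaline phosphatase inhibition above about 50% at 20 µM in the single-dose screen, limit read from the data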;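 also: 0% = DMSO negative control and 100% = EDTA positive control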
Target sequence (P05186 whole entry, looked up): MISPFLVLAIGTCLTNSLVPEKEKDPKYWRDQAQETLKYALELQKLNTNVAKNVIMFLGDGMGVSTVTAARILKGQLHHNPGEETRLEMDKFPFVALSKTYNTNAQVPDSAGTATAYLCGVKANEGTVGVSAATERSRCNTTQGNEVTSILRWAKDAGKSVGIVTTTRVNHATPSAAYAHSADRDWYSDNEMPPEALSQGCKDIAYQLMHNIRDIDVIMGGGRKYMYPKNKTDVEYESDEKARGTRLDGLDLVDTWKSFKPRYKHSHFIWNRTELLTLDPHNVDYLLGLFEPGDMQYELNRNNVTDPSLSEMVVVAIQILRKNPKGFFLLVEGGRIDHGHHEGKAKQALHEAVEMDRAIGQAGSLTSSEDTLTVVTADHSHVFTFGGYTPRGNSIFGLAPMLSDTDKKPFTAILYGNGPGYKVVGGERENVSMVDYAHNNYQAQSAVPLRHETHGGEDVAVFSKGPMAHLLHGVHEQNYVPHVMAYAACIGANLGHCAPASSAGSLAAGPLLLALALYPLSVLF
TNAP act hiacc = TNAP activators at high phosphate acceptor level, primary screen, biochemical, luminescence, uHTS. AID 1136, 2008. activation factor at 20 µM. 200,000 tested, under 10 active. purified TNAP, CDP-star luminescence, 1 M DEA, 30 min; active compounds read high; 0 = EDTA background, 1 = DMSO-only activity. Alkaline phosphatase, tissue-nonspecific isozyme (Homo sapiens), P05186;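 active = activation factor at least 2 at 20 µM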
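system = human TNAP | amount = enzyme diluted 1/800 final | reagent = 100 µM CDP-star substrate | signal = luminescent substrate turnover signal | dosing = one dose, 20 µM | benchmarks = EDTA negative control, DMSO positive control | measure = activation factor | timing = 30 min reaction, room temperature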
TNAP inh hi DEA = human TNAP enzyme inhibitors, primary screen, biochemical, luminescent, high phosphate acceptor level, uHTS; 200,000 tested, 0.03% active; Alkaline phosphatase, tissue-nonspecific isozyme (Homo sapiens), P05186; AID 1135, 2008; purified TNAP, CDP-star luminescence, 1 M DEA; inhibition, % at 20 µM;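 active = over 50% inhibition of tissue-nonspecific alkaline phosphatase at 20 µM in the single-dose screen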;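 also: plate controls were DMSO wells for no effect and EDTA-quenched wells as full inhibition for full effect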
PKD1 inh = inhibitors of human PKD1 kinase, biochemical, fluorescence polarization. inhibition, % (test concentration not listed). 200,000 tested, 0.056% active. PKD1 kinase fluorescence polarization assay; in the data active = inhibition above about 50%
Arbovirus inh = antivirals against arbovirus infection, primary screen, cell-based, full library, 10K replicate subset; arbovirus infection cell-based antiviral screen; AID 1251, 2008; 200,000 tested, 0.37% active; inhibition, % at 10 µM; in the data active = inhibition above about 30%
An asterisk follows results filed as active.

SMILES	TNAP inh noacc	TNAP act hiacc	TNAP inh hi DEA	PKD1 inh	Arbovirus inh
Cc1nc2ccc(S(=O)(=O)NCC(=O)N(C)Cc3ccccc3)cc2s1	-11	1	-5	-1	-3
COc1cc(OC)c(-c2c3cc(O)c(=O)cc-3oc3cc(O)c(O)cc23)cc1OC	-325	0.8	22	11	-17
Cc1ccc(-c2cc(-c3ccccc3)no2)c(O)c1	0	1	0	-9	36*
Cc1ccc(C(=O)N/C(=C\c2cccs2)C(=O)NCc2cccnc2)cc1	14	1.1	-8	0	30*
O=C(COC(=O)c1cncc(Br)c1)NC1CCCCCC1	-11	1	-2	7	7
COc1ccc(-c2noc(CSc3nc(-c4ccccc4)cc(=O)[nH]3)n2)cc1OC	-9	1.1	-6	0	52*
COc1cccc(N=Nc2c(=O)[nH]n3c(=O)c4c([nH]c23)CCC4)c1	-72	0.8	20	-4	9
CCCC(=O)Nc1ccc(Cl)c(NC(=O)c2ccc([N+](=O)[O-])cc2Cl)c1	3	1	0	-2	-6
COc1cc(/C=C2\SC(=O)N(c3ccc(Cl)cc3)C2=O)cc([N+](=O)[O-])c1O	15	0.8	15	-2	57*
CCOc1cc(/C=C2\SC(=S)N(NC(=O)c3cccnc3)C2=O)ccc1O	49	0.5	51*	-1	2
NC(=O)c1cc(C(=O)c2ccc(Cl)cc2)c[nH]1	-13	1	0	-8	9
COc1cccc2sc(NN)nc12	-1	0.9	14	-7	37*
O=C(Nc1ccc(OC(F)(F)F)cc1)c1[nH]ncc1[N+](=O)[O-]	-23	1	3	0	30*
CC(C)OC(=O)c1c(NC(=O)c2cccs2)sc2c1CCCC2	-13	1.1	-6	-2	6
Cc1ccc(Nc2nc(N)c([N+](=O)[O-])c(N3CCOCC3)n2)cc1C	8	1	-1	3	51*
N#Cc1c2n(c3c(=S)nc[nH]c13)CCCCC2	0	1	1	2	31*
O=C1CC(=O)N2N=C(c3ccc([N+](=O)[O-])cc3)SC2=N1	-6	1	-3	-5	6
Cc1cc(C)c2c(-n3cccc3)n[nH]c2n1	68*	1	-1	-2	7
N=C1C(c2nc3ccccc3s2)=C(O)CN1c1ccccc1	-15	1.1	-7	-1	-12
CS(=O)(=O)N(CC(O)Cn1c2ccccc2c2ccccc21)c1ccccc1 (stereo unspecified)	-7	1.1	-6	4	42*
O=C(O)CSc1nc(-c2ccccc2)nc2c1oc1ccccc12	-6	1	-1	1	-3
Cc1nn2cc(-c3ccc(Cl)cc3)cnc2c1Cl	-8	1	-5	3	-8
O=C1c2ccccc2N2C(=O)c3ccccc3[C@H]2N1c1ccccc1	-13	1.1	-7	-2	30*
O=C(O)/C=C/C(=O)NC1CCCCC1	-2	1	-1	-3	2
O=C1CC2c3ccccc3C1C1C(=O)N(Cc3ccccc3)C(=O)C21 (stereo unspecified)	-4	1	-3	3	8
SMILES	TNAP inh noacc	TNAP act hiacc	TNAP inh hi DEA	PKD1 inh	Arbovirus inh
CCCn1c2c(c(O)c(C(=O)Nc3nc(C)cs3)c1=O)CCCC2	-1	1	2	-7	12
CCOc1ccc2nc(NC(=O)C3CCN(S(=O)(=O)c4cnc[nH]4)CC3)sc2c1	-9	1	-4	8	30*
N=C(N)SCc1cn2ccccc2n1	59*	1	0	11	-4
N#Cc1c(N)nc(SCC(=O)NC2CCCCC2)c(C#N)c1-c1ccc(Cl)cc1	-8	1	-2	-4	-7
CN1C(=O)C(c2nnc(Nc3cccc4ccccc34)s2)C2CC1(C)Oc1ccccc12 (stereo unspecified)	-9	1	0	1	-13
CCOc1ccc(/C=N/NC(=O)c2c(C)n(C)c3ccc(OC)cc23)cc1	-6	1.1	-8	-4	-12

Screens: PubChem, several laboratories
